Reference: ChEMBL document CHEMBL1125136, “Quinolone antibacterial agents substituted at the 7-position with spiroamines. Synthesis and structure-activity relationships” (1990)
Converted amounts (≈) assume the structure as drawn.

Key:
Escherichia coli [1] = assay: In vivo protective dose for mouse protection assay in Escherichia coli Vogel after peroral administration; type: functional; conditions: po, read-out: PD50
Procedure, shortened: (§1)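 Female Charles River CD-1 mice were given an acute, lethal, systemic infection. A single dose of compound was given at the time of challenge, by the route stated in the line, with 16 animals per dose level. The read-out is the median protective dose (PD50, mg/kg). Per the footnote, values come from 16 animals per test, with a mean variation of ±34%.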

Pseudomonas = assay: Evaluated for minimum inhibitory concentration against gram-negative bacteria Pseudomonas rettgeri H1771; type: functional
Procedure, shortened: (§2)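 Broth microdilution MIC by standard technique. Values come from duplicate experiments and are stated as accurate to ±50%.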

Enterobacter cloacae = assay: Evaluated for minimum inhibitory concentration against gram-negative bacteria Enterobacter cloacae HA 2646; type: functional
Enterococcus faecalis [2] = assay: Evaluated for minimum inhibitory concentration against gram-positive bacteria Staphylococcus faecalis MGH-2
Escherichia coli [3] = assay: Evaluated for minimum inhibitory concentration against gram-negative bacteria Escherichia coli Vogel; type: functional; procedure, shortened: as §2
Escherichia coli [4] = assay: In vivo protective dose was determined in mouse protection assay in Escherichia coli Vogel after subcutaneous administration; type: functional; conditions: sc, read-out: PD50; procedure, shortened: as §1
Staphylococcus aureus [5] = assay: Evaluated for minimum inhibitory concentration against […] bacteria Staphylococcus aureus UC-76; type: functional; procedure, shortened: as §2
[6] = Evaluated for minimum inhibitory concentration against […] bacteria […] SV-1; type: functional; procedure, shortened: as §2
Pseudomonas aeruginosa [7] = assay: Evaluated for minimum inhibitory concentration against gram-negative bacteria Pseudomonas aeruginosa UI-18; type: functional; procedure, shortened: as §2
Streptococcus pyogenes [8] = assay: Evaluated for minimum inhibitory concentration against gram-positive bacteria Streptococcus pyogenes C203
Escherichia coli [9] = assay: `Evaluated for minimum concentration needed to produce linear DNA at an intensity relative to oxolinic acid at 10 mg/mL. by gyrase mediated cleavage of DNA in Escherichia coli 560.; type: functional
Procedure, shortened: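 DNA gyrase isolated from Escherichia coli. The read-out is the minimum drug concentration (μg/mL) that induces gyrase-mediated DNA cleavage, giving linear DNA at an intensity relative to oxolinic acid at 10 mg/mL.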

Staphylococcus aureus [10] = assay: Evaluated for minimum inhibitory concentration against […] bacteria Staphylococcus aureus H228; type: functional; procedure, shortened: as §2
Klebsiella pneumoniae = assay: Evaluated for minimum inhibitory concentration against gram-negative bacteria Klebsiella pneumoniae MGH-2; type: functional; procedure, shortened: as §2
Streptococcus pneumoniae [11] = assay: In vivo protective dose was determined against Streptococcus pneumoniae SV-1 after peroral administration; conditions: po, read-out: PD50
Pseudomonas aeruginosa [12] = assay: In vivo protective dose was determined against Pseudomonas aeruginosa UI-18. after subcutaneous administration; type: functional; conditions: sc, read-out: PD50; procedure, shortened: as §1
Streptococcus pyogenes [13] = assay: In vivo protective dose was determined against Streptococcus pyogenes after subcutaneous administration; conditions: sc, read-out: PD50
Staphylococcus aureus [14] = assay: In vivo protective dose was determined against Staphylococcus aureus VC76 after peroral administration; type: functional; conditions: po, read-out: PD50; procedure, shortened: as §1
Escherichia coli [15] = assay: Evaluated for minimum concentration needed to produce linear DNA at an intensity relative to oxolinic acid at 10 mg/mL. by gyrase mediated cleavage of DNA in Escherichia coli 560.; type: functional; conditions: read-out: MIC
Streptococcus pyogenes [16] = assay: In vivo protective dose was determined against Streptococcus pyogenes after peroral administration; conditions: po, read-out: PD50
Staphylococcus aureus [17] = assay: In vivo protective dose was determined against Staphylococcus aureus VC76. after subcutaneous administration; type: functional; conditions: sc, read-out: PD50; procedure, shortened: as §1
Streptococcus pneumoniae [18] = assay: In vivo protective dose was determined against Streptococcus pneumoniae SV-1 after subcutaneous administration; conditions: sc, read-out: PD50
Pseudomonas aeruginosa [19] = assay: In vivo protective dose was determined against Pseudomonas aeruginosa UI-18. after peroral administration; type: functional; conditions: po, read-out: PD50; procedure, shortened: as §1
Enterococcus faecalis [20] = assay: Evaluated for minimum inhibitory concentration against […] bacteria, Staphylococcus faecalis MGH-2; type: functional; procedure, shortened: as §2
Pseudomonas aeruginosa [21] = assay: Evaluated for minimum inhibitory concentration against gram-negative bacteria Pseudomonas aeruginosa UI-18

| Structure (SMILES) | ED50 (Escherichia coli [1]) [mg/kg] | MIC (Pseudomonas) [µg/mL] | MIC (Enterobacter cloacae) [µg/mL] | MIC (Enterococcus faecalis [2]) [µg/mL] | MIC (Escherichia coli [3]) [µg/mL] | ED50 (Escherichia coli [4]) [mg/kg] | MIC (Staphylococcus aureus [5]) [µg/mL] | MIC [6] [µg/mL] | MIC (Pseudomonas aeruginosa [7]) [µg/mL] | MIC (Streptococcus pyogenes [8]) [µg/mL] | MIC (Staphylococcus aureus [10]) [µg/mL] | MIC (Klebsiella pneumoniae) [µg/mL] | minimum concentration for gyrase-mediated DNA cleavage (Escherichia coli [15]) [µg/mL] | further results |
| --- | --- | --- | --- | --- | --- | --- | --- | --- | --- | --- | --- | --- | --- | --- |
| CCN1CCC2(CCN(c3nc4c(cc3F)c(=O)c(C(=O)O)cn4CC)C2)C1 (stereo not drawn) | 10.3 | 6.3 (≈ 16.2 µM) | 1.6 (≈ 4.12 µM) | 0.8 (≈ 2.06 µM) | 0.4 (≈ 1.03 µM) | 15 | 0.2 (≈ 0.515 µM) | 1.6 (≈ 4.12 µM) | 3.1 (≈ 7.98 µM) | 1.6 (≈ 4.12 µM) | 0.4 (≈ 1.03 µM) | 0.4 (≈ 1.03 µM) | – | MIC (Escherichia coli [9]): 5 µg/mL (≈ 12.9 µM) |
| CCn1cc(C(=O)O)c(=O)c2cc(F)c(N3CCC4(CCN(C)C4)C3)nc21 (stereo not drawn) | 11.4 | 1.6 (≈ 4.27 µM) | 0.4 (≈ 1.07 µM) | 0.2 (≈ 0.534 µM) | 0.1 (≈ 0.267 µM) | 4.4 | 0.025 (≈ 0.0668 µM) | 0.8 (≈ 2.14 µM) | 1.6 (≈ 4.27 µM) | 0.4 (≈ 1.07 µM) | 0.1 (≈ 0.267 µM) | 0.4 (≈ 1.07 µM) | 10 | ED50 (Streptococcus pneumoniae [11]): 30 mg/kg; ED50 (Pseudomonas aeruginosa [12]): 58 mg/kg; ED50 (Streptococcus pyogenes [13]): 13 mg/kg; ED50 (Staphylococcus aureus [14]): 8.5 mg/kg; ED50 (Streptococcus pyogenes [16]): 27 mg/kg; ED50 (Staphylococcus aureus [17]): 3.6 mg/kg; ED50 (Streptococcus pneumoniae [18]): 16 mg/kg; ED50 (Pseudomonas aeruginosa [19]): 200 mg/kg |
| CCn1cc(C(=O)O)c(=O)c2cc(F)c(N3CCCC4(CCCNC4)C3)c(F)c21 (stereo not drawn) | – | 25 (≈ 61.7 µM) | 6.3 (≈ 15.5 µM) | – | 3.1 (≈ 7.65 µM) | – | 0.4 (≈ 0.987 µM) | 6.3 (≈ 15.5 µM) | 12.5 (≈ 30.8 µM) | 3.1 (≈ 7.65 µM) | 3.1 (≈ 7.65 µM) | 6.3 (≈ 15.5 µM) | 7.5 | MIC (Enterococcus faecalis [20]): 3.1 µg/mL (≈ 7.65 µM) |
| CN1CCC2(CCN(c3c(F)cc4c(=O)c(C(=O)O)cn(C5CC5)c4c3F)C2)C1 (stereo not drawn) | 5 | 0.2 (≈ 0.496 µM) | 0.05 (≈ 0.124 µM) | 0.1 (≈ 0.248 µM) | 0.05 (≈ 0.124 µM) | 2 | 0.013 (≈ 0.0322 µM) | 0.05 (≈ 0.124 µM) | – | 0.05 (≈ 0.124 µM) | 0.25 (≈ 0.62 µM) | 0.1 (≈ 0.248 µM) | 0.5 | MIC (Pseudomonas aeruginosa [21]): 0.8 µg/mL (≈ 1.98 µM) |
